Test results taken from ChEMBL document CHEMBL1122016, “Aminotetralins as narcotic antagonists. 2. Synthesis and opiate-related activity of 1-phenyl-3-aminotetralins” (1982).
Activity calls are given as the source filed them. The calls are words filed in the database; no cut-off is given here.

What was measured:
Mus musculus [1] = organism: Mus musculus; assay: activity in the mouse hotplate procedure; assay type: functional
Mus musculus [2] = assay: The Narcotic-antagonistic activity the ability to reverse an ED50 dose of morphine when tested in mice by the tail-flick procedure at the dose of 1 mg/kg (s.c.); assay type: functional; settings: sc
How it was run: (§1)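 Mouse tail-flick antagonism assay: test agents given subcutaneously as hydrochloride salts of racemic mixtures, each at 30, 10, 3 and 1 mg/kg, against a subcutaneous ED50 dose of morphine. The read-out is percent inhibition, meaning reversal, of the morphine tail-flick response. Testing was performed by an outside laboratory (NIDA).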

Mus musculus [3] = assay: The Narcotic-antagonistic activity the ability to reverse an ED50 dose of morphine when tested in mice by the tail-flick procedure at the dose of 3 mg/kg (s.c.); assay type: functional; settings: sc; how it was run: as §1
Mus musculus [4] = assay: The ability to reverse an ED50 dose of morphine when tested in mice by the tail-flick procedure at the dose of 30 mg/kg (s.c.) value expressed as narcotic-antagonistic activity; assay type: functional; how it was run: as §1
Mus musculus [5] = assay: The ability to reverse an ED50 dose of morphine when tested in mice by the tail-flick procedure at the dose of 10 mg/kg (s.c.) value expressed as narcotic-antagonistic activity; assay type: functional; how it was run: as §1
Mus musculus [6] = assay: The ability to reverse an ED50 dose of morphine when tested in mice by the tail-flick procedure at the dose of 1 mg/kg (s.c.) value expressed as narcotic-antagonistic activity; assay type: functional; how it was run: as §1
Mus musculus [7] = assay: The ability to reverse an ED50 dose of morphine when tested in mice by the tail-flick procedure at the dose of 3 mg/kg (s.c.) value expressed as narcotic-antagonistic activity; assay type: functional; how it was run: as §1
Mus musculus [8] = assay: The Narcotic-antagonistic activity the ability to reverse an ED50 dose of morphine when tested in mice by the tail-flick procedure at the dose of 10 mg/kg (s.c.); assay type: functional; settings: sc; how it was run: as §1
Monkey = assay: Compound was tested for signs of opiate abstinence at 5 mg/kg dose in monkeys; No effect; assay type: functional, organism-based; parameters: dose 5 mg/kg; settings: Cercopithecidae
Mus musculus [9] = assay: The Narcotic-antagonistic activity the ability to reverse an ED50 dose of morphine when tested in mice by the tail-flick procedure at the dose of 30 mg/kg (s.c.); assay type: functional; settings: sc; how it was run: as §1

Compound | ED50 (Mus musculus [1]) [mg/kg] | inhibition in vivo at 1 mg/kg (Mus musculus [2]) [%] | inhibition in vivo at 3 mg/kg (Mus musculus [3]) [%] | also measured
COc1ccc2c3c1O[C@H]1[C@@H](O)C=C[C@H]4[C@@H](C2)N(C)CC[C@@]341.O=S(=O)(O)O | 7.5 |  |  | 
CN(CC1CC1)[C@@H]1Cc2ccccc2[C@H](c2ccccc2)C1 | 6.3 | 75 | 100 | 
C=CCN1CC[C@]23c4c5ccc(O)c4O[C@H]2C(=O)CC[C@@]3(O)[C@H]1C5.Cl [NALOXONE HYDROCHLORIDE] |  |  |  | AD50 (Mus musculus [4]): 0.031 mg/kg; AD50 (Mus musculus [5]): 0.031 mg/kg; AD50 (Mus musculus [6]): 0.031 mg/kg; AD50 (Mus musculus [7]): 0.031 mg/kg
CN(CC1CC1)[C@@H]1Cc2ccccc2[C@@H](c2ccccc2)C1 | 9.1 | 60 | 100 | inhibition in vivo at 10 mg/kg (Mus musculus [8]): 54%; Activity (Monkey): inactive; inhibition in vivo at 30 mg/kg (Mus musculus [9]): 0%
CN1CC[C@]23c4c5ccc(O)c4O[C@H]2[C@@H](O)C=C[C@H]3[C@H]1C5.CN1CC[C@]23c4c5ccc(O)c4O[C@H]2[C@@H](O)C=C[C@H]3[C@H]1C5.O=S(=O)(O)O | 1.2 |  |  | 
CN(CC1CC1)C1C=C(c2ccccc2)c2ccccc2C1 (stereo unspecified) | > 50 |  |  | 
